OX1R antag-1: antagonists of human orexin 1 receptor (OX1R). actives 1.8% (n = 330,000). OX1R-expressing cells, FRET antagonist read-out. inhibition, % at 6.6 µM. Orexin/Hypocretin receptor type 1 (Homo sapiens), O43613; in the data active = inhibition mostly above about 38%, no sharp cut-off; inactive = mostly below about 40%
CHO parental Ca: ATP-evoked calcium signal inhibitors, parental CHO, primary screen, counter-screen for OX1R antagonist project, cell-based, fluorescence, Fluo-8 calcium dye. parental CHO-K1, ATP-induced calcium, Fluo-8 fluorescence. inhibition, % at 5.6 µM. actives 0.63% (n = 330,000). AID 463079, 2010;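 active = inhibition above that plate's mean sample inhibition plus 3 SD, cut at about 26% in these data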
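test system = CHO parental line | reagent = ATP stimulus | measured by = intracellular calcium via Fluo-8 no-wash fluorescent dye | control set = ATP and no-ATP DMSO wells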
TAAR1 ag: human TAAR1 agonists, primary screen, Fluo-8 calcium fluorescence, CHO RD-HGA16 cells; Trace amine-associated receptor 1 (Homo sapiens), Q96RJ0; activation, % at 3 µM; AID 624467, 2012; vehicle wells 0%, saturating PEA agonist 100%; actives 0.99% (n = 360,000);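 active = activation above the mean activation of all test compounds in the run plus 3 SD, cut at about 38% in these data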
Target sequence (Q96RJ0 whole entry, looked up): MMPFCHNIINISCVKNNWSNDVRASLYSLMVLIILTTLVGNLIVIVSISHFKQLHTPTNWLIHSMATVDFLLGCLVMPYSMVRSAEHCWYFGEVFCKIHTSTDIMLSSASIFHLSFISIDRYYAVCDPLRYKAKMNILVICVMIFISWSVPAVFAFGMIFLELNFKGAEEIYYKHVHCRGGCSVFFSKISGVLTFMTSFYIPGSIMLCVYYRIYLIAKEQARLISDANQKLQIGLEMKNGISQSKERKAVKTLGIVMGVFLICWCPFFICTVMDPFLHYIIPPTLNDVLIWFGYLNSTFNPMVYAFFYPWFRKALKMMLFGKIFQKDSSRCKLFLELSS
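Test system: RD-HGA16 (CHO) cells co-expressing Gα16 and hTAAR1 | Doses: Single dose, 3 µM | Schedule: 17-24 h seeding, 75 min 37 °C dye, 30 min RT | Evaluation: % activation from peak over basal fluorescence ratio, DMSO-to-PEA scaled | Technique: Kinetic Fluo-8 calcium fluorescence | Benchmarks: Low control DMSO, high control PEA (EC100)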
OX1R antag-2: OX1R (HCRTR1) antagonists, primary screen, fluorescence, CHO/OX1R cells, Fluo-8 calcium, orexin A. Fluo-8 calcium fluorescence. actives 0.43% (n = 330,000). AID 434989, 2010. Orexin/Hypocretin receptor type 1 (Homo sapiens), O43613. inhibition, % at 5 µM;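 active = inhibition above its plate's threshold, mean inhibition of all tested compounds on the plate plus 3 SD, cut at about 37% in these data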
GPR7 antagonist: GPR7 receptor antagonists, primary screen, cell-based, fluorescence, single concentration; Neuropeptides B/W receptor type 1 (Homo sapiens), P48145; GPR7-expressing cells, fluorescence antagonist assay; inhibition, % at 4.4 µM; actives 1.1% (n = 290,000); AID 1861, 2009; in the data active = inhibition above about 16%, passing the limit was not always enough;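 also: cells stimulated with the agonist NPW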
TAAR1 antagonist: human TAAR1 antagonists, primary screen, Fluo-8 calcium fluorescence, CHO RD-HGA16 cells; antagonist; actives 1.5% (n = 360,000); inhibition, % at 3 µM; Trace amine-associated receptor 1 (Homo sapiens), Q96RJ0; AID 624466, 2012;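 active = inhibition above a per-plate cutoff, the mean inhibition of test compounds on that plate plus 3 SD, cut at about 49% in these data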
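System: CHO RD-HGA16 cells bearing hTAAR1. Reagent: EC80 β-phenethylamine stimulus. Schedule: seeding 17-24 h prior, 75-min 37 °C, 30-min RT dye loading. Signal: Fluo-8 intracellular calcium dye fluorescence, real-time kinetic reads. Read-out: % inhibition from peak post-agonist over basal fluorescence ratio. Benchmarks: vehicle wells and EC80 agonist wells. Replicates: n of 1.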
Each line names hits and unclear results; the compound was inactive in the other large screens. A selection: hits, their analogues and other compounds. The true share with any hit is near 4.6%.

CC(=O)Nc1ccc(S(=O)(=O)N(Cc2ccccc2)c2ccccc2)cc1	OX1R antag-1 66
C[C@H](CO)N1C[C@H](C)[C@@H](CN(C)S(=O)(=O)c2cccc(C#N)c2)OCc2cn(nn2)CCCC1=O	none (no result: OX1R antag-1, CHO parental Ca, OX1R antag-2, GPR7 antagonist)
Nc1[nH]c(C(=O)c2ccc(Cl)cc2)c(-c2ccc(Br)cc2)c1C(=O)NCCc1c[nH]c2ccccc12	none (no result: OX1R antag-1, CHO parental Ca, OX1R antag-2, GPR7 antagonist)
CNc1cc(CSC)nc(SCc2ccc(Cl)c(Cl)c2)n1	OX1R antag-1 49.3, OX1R antag-2 55.1
CC(C)Nc1ncnc2c1cnn2Cc1ccc(Cl)cc1	none
COn1c(=O)c(-c2ccc(Cl)cc2)[n+]([O-])c2ccccc21	OX1R antag-1 53
Cc1ccc(Nc2nc(CSc3nnc(-c4cccnc4)n3-c3ccccc3C)cs2)cc1	OX1R antag-1 67.0
Cc1cc(N/N=C/c2ccccc2)nc(N)n1	TAAR1 ag 40.7
O=C(CCNC(=O)c1ccccc1)NNC(=O)c1ccc(F)cc1	none (no result: GPR7 antagonist)
Cc1onc(-c2c(Cl)cccc2Cl)c1C(=O)N1CCCc2ccccc21	OX1R antag-1 54.6
Clc1ccc(OCCN2CCN(c3ncnc4sccc34)CC2)cc1	OX1R antag-1 49, GPR7 antagonist 20
Cc1cc(O)ccc1-c1cc(C(=O)NCc2ccc(F)cc2)[nH]n1	TAAR1 ag 49 (no result: OX1R antag-1, CHO parental Ca, OX1R antag-2, GPR7 antagonist)
CCOC(=O)CN1C(=O)[C@]2(OCCC=C[C@H]2C)c2cc(OC)ccc21	none (no result: OX1R antag-1, CHO parental Ca, OX1R antag-2, GPR7 antagonist)
O=C(CSc1nnc(-c2cccs2)n1Cc1ccco1)Nc1ccc2c(c1)OCO2	none
CN(C)c1ccc(C(CNS(=O)(=O)c2ccc([N+](=O)[O-])cc2)N2CCCC2)cc1 (stereo unspecified)	OX1R antag-1 71 (no result: GPR7 antagonist)
Cc1ccc(C)c(OCC(=O)Nc2ccccc2C(=O)NC2CC2)c1	none (no result: OX1R antag-1, CHO parental Ca, OX1R antag-2)
Cc1cc(C)c(NC(=O)CSc2nnc(Cc3cccn3C)n2-c2ccc(F)cc2)c(C)c1	OX1R antag-1 60
O=C(Nc1ccccc1)c1snc2c(=O)[nH]cnc12	OX1R antag-1 74
COc1ccc(N(Cc2cc3cc(OC)ccc3[nH]c2=O)S(=O)(=O)c2ccc(NC(C)=O)cc2)cc1	TAAR1 antagonist 58
Cc1cc2c(nc1C)CCCN2S(=O)(=O)c1ccccc1	none (no result: OX1R antag-1, CHO parental Ca, OX1R antag-2, GPR7 antagonist)
Cc1cccc(NC(=O)c2ccc(Cl)c(S(=O)(=O)N3CCc4ccccc43)c2)n1	OX1R antag-1 34.5 (no result: GPR7 antagonist)
C/C(=N\OCC(=O)Nc1ccc(F)c(F)c1F)c1cc2ccccc2o1	OX1R antag-1 65.0
CCOC(=O)C1=C(C)OC(N)=C(C#N)C1c1cc2c(cc1[N+](=O)[O-])OCO2 (stereo unspecified)	none
O=C(/C=C/c1ccccc1)c1ccc(NC2=NCCCS2)cc1	none
CCOC(=O)C1CCCN(C(=O)c2ccc(F)c(Cl)c2)CC1 (stereo unspecified)	none (no result: OX1R antag-1, CHO parental Ca, OX1R antag-2, GPR7 antagonist)
O=C(NC1CCCC1)c1ccc2nc(-c3ccco3)c(-c3ccco3)nc2c1	OX1R antag-1 63.0 (no result: TAAR1 ag, TAAR1 antagonist)
O=c1[nH]cnc2nn(-c3ccccc3)nc12	none
O=c1[nH]c(/C=C\c2cccs2)nc(O)c1[N+](=O)[O-]	OX1R antag-1 64.8
COc1ccccc1NS(=O)(=O)c1ccc2oc(SCC(C)=O)nc2c1	none
CSc1nnc2c(n1)[nH]c1c(C)cccc12	none
OC(CNCc1ccc(Cl)cc1)COc1ccccc1 (stereo unspecified)	none
COc1ccc(-c2cc(C(=O)N3CCN(c4ncccn4)CC3)c3ccccc3n2)cc1OC	TAAR1 antagonist 57 (no result: GPR7 antagonist)

Source: PubChem BioAssay (The Scripps Research Institute Molecular Screening Center)
